Measurements published in publication PMC11348385 (RSC Advances, 2024).
“And” between values parts separate entries of the source, which are not always exact repeats. Equal entries are not always repeated.

Tests used:
VEGFR-2 = VEGFR-2 (Homo sapiens, UniProt P35968); experiment: In vitro VEGFR-2 kinase assay; type: biochemical
HepG2 cell line = experiment: MTT colorimetric cytotoxicity assay, HepG2; type: cell-based, human; settings: for IC50: Homo sapiens, HepG2, 72 h, read-out: IC50 HepG2; for Selectivity index: folds toxic in HepG2 than in VERO cells: VERO vs HepG2; for selectivity class against HepG2: high SI ≥ 5, moderate SI > 2, low SI < 2, vs VERO
MCF-7 cell line = experiment: MTT colorimetric cytotoxicity assay, MCF-7; type: cell-based, human; settings: for IC50: Homo sapiens, MCF7, 72 h, read-out: IC50 MCF-7; for Selectivity index: folds more toxic regarding MCF-7 than VERO cells: VERO vs MCF-7; for selectivity class against MCF-7: high SI ≥ 5, moderate SI > 2, low SI < 2, vs VERO
BAX = BAX expression level in MCF-7 cells; type: cell-based, human; settings: MCF-7, IC50 of 4b
Method in brief: (§1)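 Test compound given to MCF-7 cells for 24 h; Bax and Bcl-2 expression levels then determined. Each is expressed as fold change versus untreated control cells, and the Bax/Bcl-2 ratio is calculated from these fold changes.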

MCF-7 cells [1] = experiment: Cell cycle distribution; type: cell-based, human; settings: MCF-7, 2.3 μM 4b, 24 h, mean ± SEM
Method in brief: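 MCF-7 cells treated with 2.3 μM test compound for 24 h, harvested and stained with propidium iodide. DNA content was analysed for distribution across G1, S and G2/M phases, with an untreated control alongside. Values are mean ± SEM of three independent experiments.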

Bcl-2 = Bcl-2 expression level in MCF-7 cells; type: cell-based, human; settings: MCF-7, IC50 of 4b, 24 h, mean ± SEM
MCF-7 cells [2] = experiment: Annexin V / propidium iodide double staining apoptosis assay; type: cell-based, human; settings: MCF-7, IC50 of 4b, 24 h
BAX/Bcl-2 ratio = BAX/Bcl-2 ratio in MCF-7 cells; type: cell-based, human; settings: MCF-7, IC50 of 4b
Method in brief: as §1

VEGFR-2, sequence (P35968 20-1356): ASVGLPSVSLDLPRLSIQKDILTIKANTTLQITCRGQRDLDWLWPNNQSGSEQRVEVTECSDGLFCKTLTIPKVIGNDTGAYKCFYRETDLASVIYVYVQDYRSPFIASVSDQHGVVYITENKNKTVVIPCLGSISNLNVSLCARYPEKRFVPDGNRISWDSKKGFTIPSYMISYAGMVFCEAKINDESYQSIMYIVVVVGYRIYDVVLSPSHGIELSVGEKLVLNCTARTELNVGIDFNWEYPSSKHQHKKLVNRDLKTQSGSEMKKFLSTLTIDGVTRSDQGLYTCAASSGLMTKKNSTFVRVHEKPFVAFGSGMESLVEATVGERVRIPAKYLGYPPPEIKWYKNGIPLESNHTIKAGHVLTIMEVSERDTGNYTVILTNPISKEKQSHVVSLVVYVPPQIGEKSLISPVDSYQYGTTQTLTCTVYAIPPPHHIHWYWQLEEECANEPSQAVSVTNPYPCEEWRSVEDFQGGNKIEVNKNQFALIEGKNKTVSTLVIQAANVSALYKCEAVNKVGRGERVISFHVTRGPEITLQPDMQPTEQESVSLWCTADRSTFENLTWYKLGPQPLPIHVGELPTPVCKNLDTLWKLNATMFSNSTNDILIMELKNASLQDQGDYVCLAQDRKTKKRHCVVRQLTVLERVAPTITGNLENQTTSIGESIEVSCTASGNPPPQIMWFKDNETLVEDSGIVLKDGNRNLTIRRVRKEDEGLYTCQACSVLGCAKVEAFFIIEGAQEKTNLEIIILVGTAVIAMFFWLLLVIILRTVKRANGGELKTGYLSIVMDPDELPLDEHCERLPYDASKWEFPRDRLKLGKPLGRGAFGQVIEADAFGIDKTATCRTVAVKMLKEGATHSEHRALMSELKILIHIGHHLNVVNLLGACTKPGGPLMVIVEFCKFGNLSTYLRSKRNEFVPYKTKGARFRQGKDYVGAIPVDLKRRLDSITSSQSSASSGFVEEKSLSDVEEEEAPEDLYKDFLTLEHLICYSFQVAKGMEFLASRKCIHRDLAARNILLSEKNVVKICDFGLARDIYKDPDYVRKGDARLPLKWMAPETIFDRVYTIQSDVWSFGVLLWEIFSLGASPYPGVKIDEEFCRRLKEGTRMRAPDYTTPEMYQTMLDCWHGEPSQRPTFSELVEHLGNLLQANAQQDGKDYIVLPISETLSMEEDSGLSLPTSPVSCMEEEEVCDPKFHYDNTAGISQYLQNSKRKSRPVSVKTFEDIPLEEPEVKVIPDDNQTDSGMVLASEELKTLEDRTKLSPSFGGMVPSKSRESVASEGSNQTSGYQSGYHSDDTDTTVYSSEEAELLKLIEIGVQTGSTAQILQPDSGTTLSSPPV

Compound | IC50 (VEGFR-2) | IC50 (HepG2 cell line) | Selectivity index: folds toxic in HepG2 than in VERO cells (HepG2 cell line) | IC50 (MCF-7 cell line) | Selectivity index: folds more toxic regarding MCF-7 than VERO cells (MCF-7 cell line) | selectivity class against MCF-7 (MCF-7 cell line) | further results
Clc1ccc(-c2nnc(Nc3ccc(C4=NNC(c5ccccc5)C4)cc3)c3ccccc23)cc1 (stereo not drawn) [Compound 3a, 4-(4-Chlorophenyl)-N-(4-(5-phenyl-4,5-dihydro-1H-pyrazol-3-yl)phenyl)phthalazin-1-amine] | 1250 ± 50 nM | 1270 ± 30 nM | 3.74 folds | 1160 ± 10 nM | 4.09 folds | moderate selectivity | selectivity class against HepG2 (HepG2 cell line): moderate selectivity
Clc1ccc(-c2nnc(Nc3ccc(C4=NNC(c5ccc(Cl)cc5)C4)cc3)c3ccccc23)cc1 (stereo not drawn) [Compound 3b, 4-(4-Chlorophenyl)-N-(4-(5-(4-chlorophenyl)-4,5-dihydro-1H-pyrazol-3-yl)phenyl)phthalazin-1-amine] | 800 ± 50 nM |  | 5.31 folds | 830 ± 20 nM | 5.12 folds |  | 
Oc1ccccc1C1CC(c2ccc(Nc3nnc(-c4ccc(Cl)cc4)c4ccccc34)cc2)=NN1 (stereo not drawn) [Compound 3c, 2-(3-[4-{(4-[4-Chlorophenyl]phthalazin-1-yl)amino}phenyl]-4,5-dihydro-1H-pyrazol-5-yl)phenol] | 840 ± 50 nM | 1250 ± 20 nM | 3.29 folds | 880 ± 30 nM | 4.67 folds | moderate selectivity | selectivity class against HepG2 (HepG2 cell line): moderate selectivity
Oc1ccc(C2CC(c3ccc(Nc4nnc(-c5ccc(Cl)cc5)c5ccccc45)cc3)=NN2)cc1 (stereo not drawn) [Compound 3d, 4-(3-[4-{(4-[4-Chlorophenyl]phthalazin-1-yl)amino}phenyl]-4,5-dihydro-1H-pyrazol-5-yl)phenol] | 700 ± 50 nM | 150 nM | 29.00 folds | 740 ± 10 nM | 5.88 folds |  | 
COc1ccc(C2CC(c3ccc(Nc4nnc(-c5ccc(Cl)cc5)c5ccccc45)cc3)=NN2)cc1 (stereo not drawn) [Compound 3e, 4-(4-Chlorophenyl)-N-(4-[5-{4-methoxyphenyl}-4,5-dihydro-1H-pyrazol-3-yl]phenyl)phthalazin-1-amine] | 120 ± 20 nM |  | 16.95 folds | 80 ± 10 nM | 40.25 folds |  | 
O=c1nc(-c2ccc(Nc3nnc(-c4ccc(Cl)cc4)c4ccccc34)cc2)cc(-c2ccccc2)[nH]1 [Compound 4a, 4-(4-[{4-(4-Chlorophenyl)phthalazin-1-yl}amino]phenyl)-6-phenylpyrimidin-2(1H)-one] | 150 ± 30 nM | 290 ± 10 nM | 13.79 folds |  | 25.00 folds |  | 
O=c1nc(-c2ccc(Nc3nnc(-c4ccc(Cl)cc4)c4ccccc34)cc2)cc(-c2ccc(Cl)cc2)[nH]1 [Compound 4b, 6-(4-Chlorophenyl)-4-(4-[{4-(4-chlorophenyl)phthalazin-1-yl}amino]phenyl)pyrimidin-2(1H)-one] | 90 ± 20 nM | 60 ± 10 nM | 50.00 folds | 60 ± 10 nM | 50.00 folds |  | boost of Bax level vs control (BAX): approximately 3 folds; Gene expression fold change BAX (BAX; 24 h, mean ± SEM): 3.3282 ± 0.67; DNA content % G1 (MCF-7 cells [1]): 53.96 ± 2.15%; DNA content % S (MCF-7 cells [1]): 39.12 ± 1.92%; Gene expression fold change Bcl-2 (Bcl-2): 0.374 ± 0.02; early apoptosis, folds over the control (MCF-7 cells [2]): more than 25 folds; % Apoptosis Early (MCF-7 cells [2]; mean ± SEM): 15.06% and 15.06 ± 0.91%; % Apoptosis Late (MCF-7 cells [2]; mean ± SEM): 6.72 ± 0.31%; % Necrosis (MCF-7 cells [2]; mean ± SEM): 4.66% and 4.66 ± 0.19%; boost of Bax/Bcl2 ratio compared to the control (BAX/Bcl-2 ratio): approximately 8 folds; Gene expression fold change BAX/Bcl-2 ratio (BAX/Bcl-2 ratio; 24 h, mean ± SEM): 8.25 ± 0.71
S=c1nc(-c2ccc(Nc3nnc(-c4ccc(Cl)cc4)c4ccccc34)cc2)cc(-c2ccccc2)[nH]1 [Compound 5a, 4-(4-[{4-(4-Chlorophenyl)phthalazin-1-yl}amino]phenyl)-6-phenylpyrimidin-2(1H)-thione] | 750 ± 50 nM | 800 ± 20 nM | 5.15 folds | 860 ± 10 nM | 4.79 folds | moderate selectivity | 
S=c1nc(-c2ccc(Nc3nnc(-c4ccc(Cl)cc4)c4ccccc34)cc2)cc(-c2ccc(Cl)cc2)[nH]1 [Compound 5b, 6-(4-Chlorophenyl)-4-(4-[{4-(4-chlorophenyl)phthalazin-1-yl}amino]phenyl)pyrimidin-2(1H)-thione] | 130 ± 30 nM | 150 ± 10 nM | 21.00 folds | 110 ± 10 nM | 28.64 folds |  | 
CNC(=O)c1cc(Oc2ccc(NC(=O)Nc3ccc(Cl)c(C(F)(F)F)c3)cc2)ccn1 [Sorafenib, sorafenib, reference compound] |  | 30 ± 10 nM |  | 50 ± 10 nM |  |  | 
